Source: ChEMBL document CHEMBL1124508, “E-ring desoxy analogues of etoposide” (J Med Chem, 1989)
In brackets after ≈: the same amount, converted by molar mass.

Legend:
B16-F10 [1] = assay: The inhibition concentration of B16-F10 cell growth after 72 hours; format: functional, cell-based; conditions: Mus musculus, B16-F10, 72 h
Method in brief: (§1)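 Panel of human colon lines (HCT-116, etoposide sensitive; HCT/VP35, acquired-resistant; MOSER, inherently resistant) and mouse melanoma B16-F10. Viability is read by crystal violet protein stain, or by XTT vital stain for some HCT/VP35 and HCT-116 runs. IC50 is the dose reducing cell growth by 50% after 72 h versus controls. Values are averages of at least two runs.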

[2] = Inhibitory selectivity against HCT/VP35 and HCT116 cell growth after 72 hr IC50 value for etoposide in the parenthesis; format: functional, HCT-116
Method in brief: (§2)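 Ratio of the HCT/VP35 IC50 to the HCT-116 IC50, as a measure of overcoming acquired etoposide resistance. The IC50 is the dose giving 50% growth reduction after 72 h versus controls, read by crystal violet or XTT stain. Values are averages of at least two runs.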

Homo sapiens [3] = species on record: Homo sapiens; assay: The inhibition concentration of MOSER cell growth after 72 hours; format: functional; method in brief: as §1
Mus musculus [4] = assay: Anti-P388 Leukemia activity administered 200 mg/kg intraperitoneally, expressed as percent of the median survival time; format: functional; conditions: route intraperitoneal
Method in brief: (§3)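 P388 leukemia-bearing mice given drug ip on days 1 and 5, with dose expressed per injection. T/C is the median survival time of treated mice as a percent of saline-treated controls. Long-term survivors are mice alive out of total on day 30, when the experiment ended.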

Mus musculus [5] = assay: Anti-P388 Leukemia activity administered 50 mg/kg intraperitoneally, expressed as percent of the median survival time; format: functional; conditions: route intraperitoneal; method in brief: as §3
HCT-116 [6] = assay: The inhibition concentration against etoposide sensitive HCT116 cell growth after 72 hours; format: functional, cell-based; conditions: Homo sapiens, HCT-116, 72 h; method in brief: as §1
HCT cell line [7] = assay: The inhibition concentration against etoposide resistant HCT/VP35 cell growth after 72 hours; format: functional, cell-based; conditions: Homo sapiens; method in brief: as §1
[8] = Inhibitory selectivity against HCT/VP35 and HCT116 cell growth after 72 hours; format: functional, HCT-116; method in brief: as §2
Mus musculus [9] = assay: Anti-P388 Leukemia activity administered 150 mg/kg intraperitoneally, expressed as percent of the median survival time; format: functional; conditions: route intraperitoneal; method in brief: as §3
Mus musculus [10] = assay: Anti-P388 Leukemia activity administered 30 mg/kg intraperitoneally, expressed as percent of the median survival time; format: functional; conditions: route intraperitoneal; method in brief: as §3
Mus musculus [11] = assay: Percent median survival time (T/C) of mice when administered intraperitoneally at dose 40 mg/kg; format: functional; conditions: route intraperitoneal; method in brief: as §3
Homo sapiens [12] = species on record: Homo sapiens; assay: In vitro inhibitory concentration against MOSER cell growth after 72 hours; format: functional; method in brief: as §1
HCT cell line [13] = assay: In vitro inhibitory concentration against etoposide resistant HCT/VP35 cell growth after 72 hours; format: functional, cell-based; conditions: Homo sapiens; method in brief: as §1
HCT-116 [14] = assay: In vitro inhibitory concentration against etoposide sensitive HCT116 cell growth after 72 hours; format: functional, cell-based; conditions: Homo sapiens, HCT-116, 72 h; method in brief: as §1
B16-F10 [15] = assay: In vitro inhibitory concentration against B16-F10 cell growth after 72 hours; format: functional, cell-based; conditions: Mus musculus, B16-F10, 72 h; method in brief: as §1
Mus musculus [16] = assay: Percent median survival time (T/C) of mice when administered intraperitoneally at dose 20 mg/kg; format: functional; conditions: route intraperitoneal; method in brief: as §3
Mus musculus [17] = assay: Percent median survival time (T/C) of mice when administered intraperitoneally at dose 80 mg/kg; format: functional; conditions: route intraperitoneal; method in brief: as §3
Mus musculus [18] = assay: Number of long time survivors (mice alive/total) when administered intraperitoneally at dose 60 mg/kg when tested in 4 mice; format: functional; conditions: route intraperitoneal; method in brief: as §3
Mus musculus [19] = assay: Number of long time survivors (mice alive/total) when administered intraperitoneally at dose 80 mg/kg when tested in 4 mice; format: functional; conditions: route intraperitoneal; method in brief: as §3
Mus musculus [20] = assay: Maximum percent median survival time of mice when administered intraperitoneally at dose 60 mg/kg; format: functional; conditions: route intraperitoneal
Mus musculus [21] = assay: Percent median survival time (T/C) of mice when administered intraperitoneally at dose 120 mg/kg; format: functional; conditions: route intraperitoneal; method in brief: as §3

C[C@@H]1OC[C@H]2O[C@@H](O[C@@H]3c4cc5c(cc4[C@@H](c4ccc(O)cc4)[C@H]4C(=O)OC[C@@H]43)OCO5)[C@H](O)[C@@H](O)[C@@H]2O1 showed an IC50 (B16-F10 [1]) of 43.4 µg/mL (≈ 82.1 µM), a Selectivity [2] of 1.4 and an IC50 (Homo sapiens [3]) of 42.9 µg/mL (≈ 81.2 µM). For the same compound, the T/C (Mus musculus [4]) was 175, the T/C (Mus musculus [5]) was 145 and the IC50 (HCT-116 [6]) was 62.7 µg/mL (≈ 119 µM). It also gave an IC50 (HCT cell line [7]) of 85.1 µg/mL (≈ 161 µM).
With COc1cc(OC)cc([C@@H]2c3cc4c(cc3[C@@H](O[C@@H]3O[C@@H]5CO[C@@H](C)O[C@H]5[C@H](O)[C@H]3O)[C@H]3COC(=O)[C@H]23)OCO4)c1 the Selectivity [8] was 0.47, the T/C (Mus musculus [9]) was 175 and the IC50 (B16-F10 [1]) was 25 µg/mL (≈ 43.7 µM). It also gave an IC50 (Homo sapiens [3]) of 45.5 µg/mL (≈ 79.5 µM), a T/C (Mus musculus [10]) of 125 and an IC50 (HCT cell line [7]) of 3.4 µg/mL (≈ 5.94 µM).
With COc1cc([C@@H]2c3cc4c(cc3[C@@H](O[C@@H]3O[C@@H]5CO[C@@H](C)O[C@H]5[C@H](O)[C@H]3O)[C@H]3COC(=O)[C@H]23)OCO4)ccc1O the Selectivity [8] was 12.3, the T/C (Mus musculus [11]) was 245 and the IC50 (Homo sapiens [12]) was 46.5 µg/mL (≈ 83.3 µM). For the same compound, the IC50 (HCT cell line [13]) was 5.4 µg/mL (≈ 9.67 µM), the IC50 (HCT-116 [14]) was 15.4 µg/mL (≈ 27.6 µM) and the IC50 (B16-F10 [15]) was 20.1 µg/mL (≈ 36 µM). For the same compound, the T/C (Mus musculus [16]) was 190.
Work on COC1=CC([C@@H]2c3cc4c(cc3[C@@H](O[C@@H]3O[C@@H]5CO[C@@H](C)O[C@H]5[C@H](O)[C@H]3O)[C@H]3COC(=O)[C@@H]32)OCO4)=CC(=O)C1=O yielded a T/C (Mus musculus [17]) of over 621, an LTS (Mus musculus [18]) of 2 and a T/C (Mus musculus [11]) of 274. For the same compound, the LTS (Mus musculus [19]) was 3 and the “Max T/C” value (Mus musculus [20]) was over 595.
Compound COc1cc([C@@H]2c3cc4c(cc3[C@@H](O[C@@H]3O[C@@H]5CO[C@@H](C)O[C@H]5[C@H](O)[C@H]3O)[C@H]3COC(=O)[C@H]23)OCO4)cc(OC)c1O [ETOPOSIDE] has a T/C (Mus musculus [21]) of 447.
